Legend:
Rattus norvegicus [1] = experiment: Hypotensive activity in normotensive Wistar rat assessed as reduction of systolic blood pressure at 2.5 mg/kg, iv after 30 mins; assay type: functional, Artery
Procedure, shortened: (§1)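 Male normotensive Wistar rats (170–350 g) were anaesthetised with thiopental 75 mg/kg ip. The right carotid artery was cannulated with heparin-saline tubing for pressure recording. After a 5 min stabilisation, compound was injected into a caudal vein at 1 mL/kg. Systolic and diastolic pressure were followed up to 60 min. Data are means ± SEM of 5–6 animals, compared by one-way ANOVA.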

Rattus norvegicus [2] = experiment: Cardiotoxicity in Wistar rat assessed as hear beats per min at 5 mg/kg, iv after 10 mins by ECG analysis; assay type: toxicity, organism-based; design: dose 5 mg/kg, route intravenous; conditions: in vivo
Rattus norvegicus [3] = experiment: Hypotensive activity in normotensive Wistar rat assessed as reduction of systolic blood pressure at 2.5 mg/kg, iv after 60 mins; assay type: functional, Artery; procedure, shortened: as §1
Rattus norvegicus [4] = experiment: Hypotensive activity in normotensive Wistar rat assessed as reduction of systolic blood pressure at 2.5 mg/kg, iv after 10 mins; assay type: functional, Artery; procedure, shortened: as §1
Rattus norvegicus [5] = experiment: Hypotensive activity in normotensive Wistar rat assessed as reduction of diastolic blood pressure at 2.5 mg/kg, iv after 10 mins; assay type: functional, Artery; procedure, shortened: as §1
Rattus norvegicus [6] = experiment: Hypotensive activity in normotensive Wistar rat assessed as reduction of diastolic blood pressure at 2.5 mg/kg, iv after 5 mins; assay type: functional, Artery; procedure, shortened: as §1
Rattus norvegicus [7] = experiment: Hypotensive activity in normotensive Wistar rat assessed as reduction of diastolic blood pressure at 2.5 mg/kg, iv after 30 mins; assay type: functional, Artery; procedure, shortened: as §1
Rattus norvegicus [8] = experiment: Hypotensive activity in normotensive Wistar rat assessed as reduction of diastolic blood pressure at 2.5 mg/kg, iv after 20 mins; assay type: functional, Artery; procedure, shortened: as §1
[9] = Displacement of [3H]CGP-12177 from beta1-adrenergic receptor in rat cerebral cortex by liquid scintillation counting; assay type: tissue-based
Procedure, shortened: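 Rat cerebral cortex was homogenised in ice-cold 50 mM Tris-HCl pH 7.6 and spun at 20,000 g for 20 min at 0–4 °C, then washed once. Radioligands: [3H]prazosin 0.2 nM for α1, [3H]clonidine 2 nM for α2, [3H]CGP-12177 0.2 nM for β1. Test compounds were run at 7–8 concentrations from 10^-11 to 10^-4 M. Nonspecific binding was defined with phentolamine (α1), clonidine (α2) or propranolol (β1). Counting was by liquid scintillation, in duplicate. Ki was derived by Cheng–Prusoff from 2–3 experiments.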

Rattus norvegicus [10] = experiment: Hypotensive activity in normotensive Wistar rat assessed as reduction of diastolic blood pressure at 2.5 mg/kg, iv after 60 mins; assay type: functional, Artery; procedure, shortened: as §1
Rattus norvegicus [11] = experiment: Hypotensive activity in normotensive Wistar rat assessed as reduction of systolic blood pressure at 2.5 mg/kg, iv after 20 mins; assay type: functional, Artery; procedure, shortened: as §1
Rattus norvegicus [12] = experiment: Hypotensive activity in normotensive Wistar rat assessed as reduction of systolic blood pressure at 2.5 mg/kg, iv after 5 mins; assay type: functional, Artery; procedure, shortened: as §1
Rattus norvegicus [13] = experiment: Hypotensive activity in normotensive Wistar rat assessed as reduction of diastolic blood pressure at 0.16 mg/kg, iv after 10 mins; assay type: functional, Artery
Procedure, shortened: (§2)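 Male normotensive Wistar rats were anaesthetised with thiopental 75 mg/kg ip. The right carotid artery was cannulated with heparinised saline for pressure recording. After 5 min of stabilisation, compound was injected into the tail vein at 1 mL/kg. Systolic and diastolic pressure were followed up to 60 min. Data are means ± SEM of 5–6 rats, analysed by one-way ANOVA.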

Rattus norvegicus [14] = experiment: Cardiotoxicity in Wistar rat assessed as QRS interval at 2.5 mg/kg, iv after 5 mins by ECG analysis; assay type: toxicity, organism-based; design: dose 2.5 mg/kg, route intravenous; conditions: in vivo
Procedure, shortened: (§3)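 Male normotensive Wistar rats (170–350 g, groups of six) were anaesthetised. Compound was given iv at 1 mL/kg. ECG was recorded just before dosing and at 1, 5 and 15 min after, and PQ, QRS and QT intervals and heart rate were read. Groups were compared by one-way ANOVA.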

Rattus norvegicus [15] = experiment: Cardiotoxicity in Wistar rat assessed as PQ interval at 2.5 mg/kg, iv after 10 mins by ECG analysis; assay type: toxicity, organism-based; design: dose 2.5 mg/kg, route intravenous; conditions: in vivo
Rattus norvegicus [16] = experiment: Hypotensive activity in normotensive Wistar rat assessed as reduction of diastolic blood pressure at 0.31 mg/kg, iv after 20 mins; assay type: functional, Artery; procedure, shortened: as §2
Rattus norvegicus [17] = experiment: Cardiotoxicity in Wistar rat assessed as PQ interval at 2.5 mg/kg, iv after 15 mins by ECG analysis; assay type: toxicity, organism-based; design: dose 2.5 mg/kg, route intravenous; conditions: in vivo, 0.25 h; procedure, shortened: as §3
Rattus norvegicus [18] = experiment: Cardiotoxicity in Wistar rat assessed as QRS interval at 2.5 mg/kg, iv after 15 mins by ECG analysis; assay type: toxicity, organism-based; design: dose 2.5 mg/kg, route intravenous; conditions: in vivo, 0.25 h; procedure, shortened: as §3
Rattus norvegicus [19] = experiment: Cardiotoxicity in Wistar rat assessed as QT interval at 2.5 mg/kg, iv after 10 mins by ECG analysis; assay type: toxicity, organism-based; design: dose 2.5 mg/kg, route intravenous; conditions: in vivo
Rattus norvegicus [20] = experiment: Cardiotoxicity in Wistar rat assessed as QT interval at 2.5 mg/kg, iv after 15 mins by ECG analysis; assay type: toxicity, organism-based; design: dose 2.5 mg/kg, route intravenous; conditions: in vivo, 0.25 h; procedure, shortened: as §3
Rattus norvegicus [21] = experiment: Cardiotoxicity in Wistar rat assessed as hear beats per min at 2.5 mg/kg, iv after 15 mins by ECG analysis; assay type: toxicity, organism-based; design: dose 2.5 mg/kg, route intravenous; conditions: in vivo, 0.25 h; procedure, shortened: as §3
Rattus norvegicus [22] = experiment: Cardiotoxicity in Wistar rat assessed as QRS interval at 2.5 mg/kg, iv after 10 mins by ECG analysis; assay type: toxicity, organism-based; design: dose 2.5 mg/kg, route intravenous; conditions: in vivo
Rattus norvegicus [23] = experiment: Cardiotoxicity in Wistar rat assessed as PQ interval at 2.5 mg/kg, iv after 5 mins by ECG analysis; assay type: toxicity, organism-based; design: dose 2.5 mg/kg, route intravenous; conditions: in vivo; procedure, shortened: as §3
Rattus norvegicus [24] = experiment: Cardiotoxicity in Wistar rat assessed as hear beats per min at 2.5 mg/kg, iv after 5 mins by ECG analysis; assay type: toxicity, organism-based; design: dose 2.5 mg/kg, route intravenous; conditions: in vivo; procedure, shortened: as §3
Rattus norvegicus [25] = experiment: Antiarrhythmic activity in iv dosed Wistar rat adrenaline-induced arrhythmia model assessed as reduction of heart-rhythm disturbance administered 15 mins adrenaline-challenge; assay type: functional; conditions: 0.25 h
Procedure, shortened: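 Anaesthetised male Wistar rats (thiopental 75 mg/kg ip). Test compound iv at 1 mL/kg, given 15 min before adrenaline 20 µg/kg iv. Activity means no premature beats and inhibition of arrhythmia, judged against a control group. There were three dose groups of six rats. ED50 with confidence limits was calculated by the Litchfield–Wilcoxon method.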

Rattus norvegicus [26] = experiment: Cardiotoxicity in Wistar rat assessed as hear beats per min at 2.5 mg/kg, iv after 10 mins by ECG analysis; assay type: toxicity, organism-based; design: dose 2.5 mg/kg, route intravenous; conditions: in vivo
Rattus norvegicus [27] = experiment: Cardiotoxicity in Wistar rat assessed as QT interval at 2.5 mg/kg, iv after 5 mins by ECG analysis; assay type: toxicity, organism-based; design: dose 2.5 mg/kg, route intravenous; conditions: in vivo; procedure, shortened: as §3
Rattus norvegicus [28] = experiment: Hypotensive activity in normotensive Wistar rat assessed as reduction of systolic blood pressure at 0.31 mg/kg, iv after 20 mins; assay type: functional, Artery
Procedure, shortened: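 Male normotensive Wistar rats (170–350 g) anaesthetised with thiopental 75 mg/kg ip; right carotid artery cannulated with heparinised saline-filled polyethylene tubing for pressure recording. After a 5 min stabilisation, compound given into the caudal vein at 1 mL/kg. Systolic pressure is recorded at 0, 5, 10, 20, 30 and 60 min, and the data are reported as mean ± SEM of five to six animals, with one-way ANOVA.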

Rattus norvegicus [29] = experiment: Hypotensive activity in normotensive Wistar rat assessed as reduction of diastolic blood pressure at 1.25 mg/kg, iv after 20 mins; assay type: functional, Artery; procedure, shortened: as §2
Rattus norvegicus [30] = experiment: Cardiotoxicity in Wistar rat assessed as PQ interval at 10 mg/kg, iv after 5 mins by ECG analysis; assay type: toxicity, organism-based; design: dose 10 mg/kg, route intravenous; conditions: in vivo
Procedure, shortened: (§4)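 Male normotensive Wistar rats, 170–350 g, six per group. Compound given iv at a constant volume of 1 mL/kg. ECG was recorded just before dosing and at 1, 5 and 15 min after. PQ, QRS and QT intervals and heart rate were read from the trace. Groups were compared by one-way ANOVA.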

Rattus norvegicus [31] = experiment: Cardiotoxicity in Wistar rat assessed as QT interval at 10 mg/kg, iv after 5 mins by ECG analysis; assay type: toxicity, organism-based; design: dose 10 mg/kg, route intravenous; conditions: in vivo; procedure, shortened: as §4

Ki [9] | Compound | Activity (Rattus norvegicus [14]) | Activity (Rattus norvegicus [15]) | Activity (Rattus norvegicus [17]) | Activity (Rattus norvegicus [18]) | Activity (Rattus norvegicus [19]) | Activity (Rattus norvegicus [20]) | Activity (Rattus norvegicus [21]) | Activity (Rattus norvegicus [22]) | Activity (Rattus norvegicus [23]) | Activity (Rattus norvegicus [24]) | ED50 (Rattus norvegicus [25]) | Activity (Rattus norvegicus [26]) | Activity (Rattus norvegicus [27]) | Activity (Rattus norvegicus [29]) | also measured
43 µM | Cl.Cl.Cl.O=c1c2ccc(Cl)cc2oc2c(OCC(O)CN3CCN(C/C=C/c4ccccc4)CC3)cccc12 (racemic) | – | – | – | – | – | – | – | – | – | – | – | – | – | – | Activity (Rattus norvegicus [1]): 129.8 mmHg; Activity (Rattus norvegicus [2]): 324.3 bpm; Activity (Rattus norvegicus [3]): 126.8 mmHg; Activity (Rattus norvegicus [4]): 133 mmHg; Activity (Rattus norvegicus [5]): 110.6 mmHg; Activity (Rattus norvegicus [6]): 103.2 mmHg; Activity (Rattus norvegicus [7]): 110.8 mmHg; Activity (Rattus norvegicus [8]): 110.4 mmHg; Activity (Rattus norvegicus [10]): 108.6 mmHg; Activity (Rattus norvegicus [11]): 130.8 mmHg; Activity (Rattus norvegicus [12]): 125 mmHg
7.6 µM | COc1ccccc1N1CCN(CC(O)COc2cccc3c(=O)c4ccccc4oc23)CC1.Cl (racemic) | 19.6 ms | 43.3 ms | 42.8 ms | 20.2 ms | 68.2 ms | 68.4 ms | 303.3 bpm | 19.8 ms | 44.3 ms | 341.2 bpm | 0.88 mg/kg | 315.2 bpm | 69.7 ms | – | Activity (Rattus norvegicus [13]): 110.2 mmHg; Activity (Rattus norvegicus [16]): 102 mmHg; Activity (Rattus norvegicus [28]): 120.6 mmHg
11.2 µM | COc1ccccc1N1CCN(CC(COc2cccc3c(=O)c4ccccc4oc23)OC(C)=O)CC1.Cl (racemic) | 19 ms | 48 ms | 48 ms | 19 ms | 60 ms | 60 ms | 366.3 bpm | 19 ms | 48 ms | 375 bpm | 0.87 mg/kg | 369 bpm | 61.8 ms | 92.2 mmHg | –
– | Cl.Cl.Cl.O=c1c2ccc(Cl)cc2oc2c(OCC(O)CN3CCN(CCOc4ccccc4)CC3)cccc12 (racemic) | – | – | – | – | – | – | – | – | – | – | – | – | – | 97.4 mmHg | Activity (Rattus norvegicus [30]): 33.12 ms; Activity (Rattus norvegicus [31]): 54.4 ms

Reference: ChEMBL document CHEMBL2311390, “Synthesis and preliminary evaluation of pharmacological properties of some piperazine derivatives of xanthone” (Bioorg Med Chem, 2013)
